Measured values from ChEMBL document CHEMBL4354825, “Design and Synthesis of Basic Selective Estrogen Receptor Degraders for Endocrine Therapy Resistant Breast Cancer” (J Med Chem, 2019).
pIC50: −log10 of the molar value. Calls of active or inactive are those of the source. The rule behind the calls is not given here.

Assays:
[1] = Antiproliferative activity against human MCF7:WS8 cells assessed as reduction in cell viability incubated for 5 days by Hoechst 33258 dye based assay relative to control; assay type: functional; settings: MCF7:WS8, 120 h
Procedure, shortened: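 Cells were seeded at 5000 per well; MCF7:WS8 had been estrogen-stripped for 2 days first. Compounds were serially diluted in DMSO, with 0.01% DMSO as vehicle. The medium was removed on day 5 (MCF7:WS8) or day 7 (MCF7:5C), and cells were lysed by freezing at −80 °C overnight. DNA was measured by Hoechst 33258 fluorescence. Maximum efficacy was normalized to vehicle (0%) and no cells (100%); at least three biological replicates.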

[2] = Drug concentration in C57BL/6 mouse brain at 100 mg/kg, po measured after 2 hrs by LC/MS-MS analysis; assay type: ADME, organism-based; settings: read-out: Drug uptake
Procedure, shortened: (§1)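 PK screen in female C57BL/6 mice (N = 3 per time point). Dosed by gavage at 100 mg/kg in HPβD/PEG-400. Plasma and brain were taken from perfused mice at 30 and 120 min. Quantified by LC-MS/MS in MRM mode, with standard curves in each matrix and a common internal standard. Values are mean and s.d.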

[3] = Plasma concentration in C57BL/6 mouse at 100 mg/kg, po measured after 2 hrs by LC/MS-MS analysis; assay type: ADME, organism-based; procedure, shortened: as §1
[4] = target: T1, Estrogen receptor (Homo sapiens) (UniProt P03372); assay: Induction of degradation of ERalpha in human MCF7:WS8 cells at 10 nM in presence of MG-132 incubated for 24 hrs by Western blot analysis; assay type: cell-based
T1 sequence (whole entry): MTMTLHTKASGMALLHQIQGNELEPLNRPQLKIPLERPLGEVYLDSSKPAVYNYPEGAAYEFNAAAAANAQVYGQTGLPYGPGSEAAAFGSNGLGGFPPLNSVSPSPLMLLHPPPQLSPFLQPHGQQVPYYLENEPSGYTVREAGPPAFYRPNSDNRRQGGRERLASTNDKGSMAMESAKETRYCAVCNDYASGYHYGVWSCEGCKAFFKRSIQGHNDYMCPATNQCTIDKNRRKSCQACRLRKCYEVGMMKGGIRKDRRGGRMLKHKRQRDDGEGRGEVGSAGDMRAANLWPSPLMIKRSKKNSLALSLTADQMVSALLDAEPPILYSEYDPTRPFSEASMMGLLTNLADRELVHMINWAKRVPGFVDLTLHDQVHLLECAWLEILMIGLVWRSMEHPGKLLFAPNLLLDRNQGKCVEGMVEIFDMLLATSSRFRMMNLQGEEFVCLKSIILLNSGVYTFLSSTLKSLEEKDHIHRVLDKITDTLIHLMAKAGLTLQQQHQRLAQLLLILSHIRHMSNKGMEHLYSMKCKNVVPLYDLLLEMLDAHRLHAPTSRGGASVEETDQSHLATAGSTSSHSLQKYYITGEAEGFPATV

Estrogen receptor [5] = target: T2, Estrogen receptor (Homo sapiens, UniProt P03372); assay: Antagonist activity at ERalpha in human MCF7:WS8 cells incubated for 18 hrs by dual luciferase reporter gene assay relative to control; assay type: cell-based
T2 sequence (P03372 whole entry): T1 sequence (whole entry)
Procedure, shortened: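 MCF7:WS8 cells were estrogen-deprived for 3 days (phenol red-free RPMI, stripped FBS), then plated and grown 24 h. They were co-transfected for 6 h with a 3×vitellogenin ERE-firefly luciferase plasmid and a pRL-TK Renilla plasmid. Compounds were given in competition with 1 nM E2 for 18 h, then dual luciferase was read.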

[6] = Half life in CD-1 mouse plasma at 50 mg/kg, po measured upto 24 hrs by LC-MS/MS analysis; settings: in vivo
T47D [7] = assay: Cytotoxicity against human T47D 3D spheroid cells harboring Y537S mutant assessed as reduction in tumor cell viability at 10 nM incubated for 14 days by celltiter-glo 3D cell viability assay
[8] = MRT (0 to infinity) in CD-1 mouse plasma at 50 mg/kg, po measured upto 24 hrs by LC-MS/MS analysis; settings: in vivo
[9] = Oral bioavailability in C57BL/6 mouse at 50 mg/kg measured upto 24 hrs by LC-MS/MS analysis; assay type: ADME, organism-based; settings: in vivo
Procedure, shortened: (§2)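 Full PK run by a contract lab. Dosing was 50 mg/kg p.o. in water and 10% SBE-β-CD/PEG-400 (9:1 v/v), and 5 mg/kg i.v. Sampling at 0.25, 0.5, 1, 2, 4, 8 and 24 h (N = 5). Plasma samples were diluted in 50% acetonitrile and quantified by LC-MS/MS against standards serially diluted in 50% acetonitrile. Brain was also sampled after the oral dose.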

Homo sapiens = species on record: Homo sapiens; assay: Cytotoxicity against human MCF7:WS8 3D spheroid cells assessed as reduction in tumor cell viability at 10 nM incubated for 14 days by celltiter-glo 3D cell viability assay
[10] = AUC (0 to infinity) in C57BL/6 mouse brain at 50 mg/kg, po measured upto 24 hrs by LC-MS/MS analysis; assay type: ADME, organism-based; design: dose 50 mg/kg, route oral, time infinity; settings: in vivo; procedure, shortened: as §2
MCF7:TAM1 [11] = assay: Cytotoxicity against human MCF7:TAM1 3D spheroid cells assessed as reduction in tumor cell viability at 10 nM incubated for 14 days by celltiter-glo 3D cell viability assay
[12] = MRT (0 to infinity) in CD-1 mouse at 5 mg/kg, iv measured upto 24 hrs by LC-MS/MS analysis; settings: in vivo
[13] = AUC (0 to infinity) in CD-1 mouse plasma at 50 mg/kg, po measured upto 24 hrs by LC-MS/MS analysis; settings: in vivo
[14] = AUC extrapolated from the last time point to infinity in CD-1 mouse plasma at 50 mg/kg, po measured upto 24 hrs by LC-MS/MS analysis; settings: in vivo
Estrogen receptor [15] = target: T2, Estrogen receptor; assay: Inhibition of ERalpha in human MCF7:WS8 cells assessed as increase in degradation of ERalpha incubated for 24 hrs by In-Cell Western assay; assay type: cell-based
Procedure, shortened: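 MCF7:WS8 cells were estrogen-stripped for 2 days and plated at 2.5 × 10^4 per well. ERα was detected by in-cell western (H10 antibody), with signal normalized to CellTag 700.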

T47D [16] = assay: Cytotoxicity against human T47D 3D spheroid cells harboring D538G mutant assessed as reduction in tumor cell viability at 10 nM incubated for 14 days by celltiter-glo 3D cell viability assay
MCF7:TAM1 [17] = assay: Antitumor activity against human MCF7:TAM1 cells xenografted in athymic nude mouse assessed as tumor regression at 100 mg/kg, po measured after 4 weeks; assay type: functional, organism-based
Procedure, shortened: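 MCF7:TAM1 cells were implanted into mammary fat pads of ovariectomized 4–6-week-old athymic nude mice carrying subcutaneous E2 silastic capsules (1.0 cm). Dosing was 100 mg/kg/day p.o. in 10% HPCD/PEG-400 (9:1). Tumor area was measured weekly by calipers as (length/2)×(width/2)×π.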

[18] = AUC extrapolated from the last time point to infinity in CD-1 mouse at 5 mg/kg, iv measured upto 24 hrs by LC-MS/MS analysis; settings: in vivo

concentration at 2 h [2]: 1250 nM
concentration at 2 h [3]: 2150 nM
Activity [4]: inactive
pIC50 (Estrogen receptor [5]): 8.51
t1/2 [6]: 4.48 h
MRT [8]: 6.05 h
F [9]: 21.9%
AUC [10]: 3450 ng·h/mL
MRT [12]: 1.07 h
AUC [13]: 2292 ng·h/mL
%AUCextra [14]: 26.8%
pIC50 (Estrogen receptor [15]): 8.99
%AUCextra [18]: 1.52%
Compound: Cc1cc(F)cc(C)c1C(=O)c1sc2cc(O)ccc2c1Oc1ccc(OC2CN(CCCF)C2)cc1
Emax [1]: 80%
Activity (T47D [7]): Active
Activity (Homo sapiens): Active
Activity (MCF7:TAM1 [11]): Active
Activity (T47D [16]): Active
Activity (MCF7:TAM1 [17]): Active
